Measured values published in ChEMBL document CHEMBL4033780, “Lipidated Brartemicin Analogues Are Potent Th1-Stimulating Vaccine Adjuvants” (J Med Chem, 2018).
The source made the active and inactive calls. No cut-off for these calls is given here.

Assays:
[1] = target: T1, C-type lectin domain family 4 member E (Mus musculus) (UniProt Q9R0Q8); experiment: Agonist activity at mouse mincle coupled with FcRgamma expressed in 2B4-NFAT-GFP reporter cells up to 1 nmol after 18 hrs by flow cytometric analysis; assay type: cell-based
T1 sequence (whole entry): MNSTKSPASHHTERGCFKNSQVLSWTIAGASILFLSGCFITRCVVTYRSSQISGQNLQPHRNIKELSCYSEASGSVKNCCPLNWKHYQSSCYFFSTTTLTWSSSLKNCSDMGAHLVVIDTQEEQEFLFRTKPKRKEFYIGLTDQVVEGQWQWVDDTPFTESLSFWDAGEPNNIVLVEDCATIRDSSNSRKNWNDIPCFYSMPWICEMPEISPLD
How it was run: (§1)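 2B4 NFAT-GFP reporter cells expressing mouse or human Mincle plus FcRγ were placed on plates coated with ligand at 0.01, 0.1 or 1 nmol/well; cells expressing FcRγ only served as negative control. Ligand was coated from isopropanol, 0.05 mM, and solvent evaporated. After 18 h, cells were harvested, stained with propidium iodide and GFP read by flow cytometry. Mean of three experiments in duplicate (±SEM).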

BMDM [2] = experiment: Immunostimulatory activity in mincle-/- C57BL/6 mouse GM-CSF derived BMDM assessed as increase in IL-6 release at […] after 24 hrs by sandwich ELISA method; assay type: functional, cell-based
How it was run: (§2)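 Wild-type or Mincle−/− C57BL/6 bone marrow was cultured 8 days with GM-CSF 50 ng/mL in complete RPMI. Macrophages were detached with Acutase and seeded on ligand-coated plates (0.1 or 1 nmol/well); LPS 100 ng/mL was used as comparator. Supernatant was taken at 24 h and TNF, IL-6, IL-1β and MIP-2 measured by sandwich ELISA. Representative of three experiments in triplicate (±SD).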

[3] = target: T2, C-type lectin domain family 4 member E (Homo sapiens) (UniProt Q9ULY5); experiment: Binding affinity to recombinant human mincle extracellular domain fused with human IgG Fc expressed in HEK293T cells at 0.1 nmol by ELISA; assay type: cell-based; conditions: HEK-293T
T2 sequence (whole entry): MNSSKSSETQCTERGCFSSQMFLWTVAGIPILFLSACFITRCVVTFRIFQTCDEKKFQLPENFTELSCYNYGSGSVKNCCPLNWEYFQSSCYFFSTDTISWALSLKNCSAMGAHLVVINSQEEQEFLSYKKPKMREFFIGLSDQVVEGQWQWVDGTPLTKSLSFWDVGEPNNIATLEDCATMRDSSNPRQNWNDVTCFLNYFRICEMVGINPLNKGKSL

[4] = target: T1, C-type lectin domain family 4 member E (Mus musculus); experiment: Binding affinity to recombinant mouse mincle extracellular domain fused with human IgG Fc expressed in HEK293T cells at 0.1 nmol by ELISA; assay type: cell-based; conditions: HEK-293T
[5] = Toxicity in Atlantic horseshoe crab blood limulus amebocyte lysate by chromogenic endotoxin test; conditions: limulus polyphemus
How it was run: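 Endotoxin was measured by chromogenic Limulus amebocyte lysate assay at a sensitivity of ≤0.1 EU/mL.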

[6] = target: T1, C-type lectin domain family 4 member E (Mus musculus); experiment: Agonist activity at mincle in wild type C57BL/6 mouse GM-CSF derived BMDM assessed as increase in IL-6 release at 0.1 to 1 nmol after 24 hrs by sandwich ELISA; how it was run: as §2
BMDM [7] = experiment: Immunostimulatory activity in mincle-/- C57BL/6 mouse GM-CSF derived BMDM assessed as increase in IL-1beta release at […] after 24 hrs by sandwich ELISA method; assay type: functional, cell-based; how it was run: as §2
[8] = target: T1, C-type lectin domain family 4 member E (Mus musculus); experiment: Agonist activity at mincle in wild type C57BL/6 mouse GM-CSF derived BMDM assessed as increase in IL-1beta release at 0.1 to 1 nmol after 24 hrs by sandwich ELISA; how it was run: as §2
BMDM [9] = experiment: Immunostimulatory activity in mincle-/- C57BL/6 mouse GM-CSF derived BMDM assessed as increase in MIP2 release at […] after 24 hrs by sandwich ELISA method; assay type: functional, cell-based; how it was run: as §2
[10] = target: T1, C-type lectin domain family 4 member E (Mus musculus); experiment: Agonist activity at mincle in wild type C57BL/6 mouse GM-CSF derived BMDM assessed as increase in TNF release at 0.1 to 1 nmol after 24 hrs by sandwich ELISA; how it was run: as §2
[11] = target: T1, C-type lectin domain family 4 member E (Mus musculus); experiment: Agonist activity at mincle in wild type C57BL/6 mouse GM-CSF derived BMDM assessed as increase in MIP2 release at 0.1 to 1 nmol after 24 hrs by sandwich ELISA; how it was run: as §2
BMDM [12] = experiment: Immunostimulatory activity in mincle-/- C57BL/6 mouse GM-CSF derived BMDM assessed as increase in TNF release at […] after 24 hrs by sandwich ELISA method; assay type: functional, cell-based; how it was run: as §2
[13] = target: T2, C-type lectin domain family 4 member E (Homo sapiens); experiment: Agonist activity at human mincle coupled with FcRgamma expressed in 2B4-NFAT-GFP reporter cells after 18 hrs by flow cytometric analysis; assay type: cell-based; how it was run: as §1
[14] = target: T1, C-type lectin domain family 4 member E (Mus musculus); experiment: Agonist activity at mouse mincle coupled with FcRgamma expressed in 2B4-NFAT-GFP reporter cells after 18 hrs by flow cytometric analysis; assay type: cell-based; how it was run: as §1
[15] = target: T2, C-type lectin domain family 4 member E (Homo sapiens); experiment: Agonist activity at human mincle coupled with FcRgamma expressed in 2B4-NFAT-GFP reporter cells at higher concentration after 18 hrs by flow cytometric analysis; assay type: cell-based; how it was run: as §1

| Activity [3] | Activity [4] | Activity [6] | Activity [8] | Activity [10] | Activity [11] | SMILES | Activity (BMDM [2]) | Activity [5] | Activity (BMDM [7]) | Activity (BMDM [9]) | Activity (BMDM [12]) | other results |
| --- | --- | --- | --- | --- | --- | --- | --- | --- | --- | --- | --- | --- |
| inactive | inactive | inactive | inactive | inactive | inactive | O=C(OC[C@H]1O[C@H](O[C@H]2O[C@H](COC(=O)c3ccc(O)cc3O)[C@@H](O)[C@H](O)[C@H]2O)[C@H](O)[C@@H](O)[C@@H]1O)c1ccc(O)cc1O | inactive | <= 0.1 EU/ml | inactive | inactive | inactive | Activity [1]: inactive |
|  |  |  |  |  |  | CCCCCCCOc1ccc(C(=O)OC[C@H]2O[C@H](O[C@H]3O[C@H](COC(=O)c4ccc(OCCCCCCC)cc4OCc4ccccc4)[C@@H](OCc4ccccc4)[C@H](OCc4ccccc4)[C@H]3OCc3ccccc3)[C@H](OCc3ccccc3)[C@@H](OCc3ccccc3)[C@@H]2OCc2ccccc2)c(OCc2ccccc2)c1 |  | <= 0.1 EU/ml |  |  |  |  |
| Active | Active | Active | Active | Active | Active | CCCCCCCCCCCCCCCCCCOc1ccc(C(=O)OC[C@H]2O[C@H](O[C@H]3O[C@H](COC(=O)c4ccc(OCCCCCCCCCCCCCCCCCC)cc4)[C@@H](O)[C@H](O)[C@H]3O)[C@H](O)[C@@H](O)[C@@H]2O)cc1 | inactive | <= 0.1 EU/ml | inactive | inactive | inactive | Activity [13]: Dose-dependent effect; Activity [14]: Dose-dependent effect |
|  |  |  |  |  |  | CCCCOc1ccc(C(=O)OC[C@H]2O[C@H](O[C@H]3O[C@H](COC(=O)c4ccc(OCCCC)cc4OCc4ccccc4)[C@@H](OCc4ccccc4)[C@H](OCc4ccccc4)[C@H]3OCc3ccccc3)[C@H](OCc3ccccc3)[C@@H](OCc3ccccc3)[C@@H]2OCc2ccccc2)c(OCc2ccccc2)c1 |  | <= 0.1 EU/ml |  |  |  |  |
| Active | Active | Active | Active | Active | Active | CCCCCCCCCCCCCCCCCCOc1cc(C)c(C(=O)OC[C@H]2O[C@H](O[C@H]3O[C@H](COC(=O)c4c(C)cc(OCCCCCCCCCCCCCCCCCC)cc4O)[C@@H](O)[C@H](O)[C@H]3O)[C@H](O)[C@@H](O)[C@@H]2O)c(O)c1 | inactive | <= 0.1 EU/ml | inactive | inactive | inactive | Activity [13]: Dose-dependent effect; Activity [14]: Dose-dependent effect |
|  |  |  |  |  |  | O=C(OC[C@H]1O[C@H](O[C@H]2O[C@H](COC(=O)c3ccc(OCc4ccccc4)cc3OCc3ccccc3)[C@@H](OCc3ccccc3)[C@H](OCc3ccccc3)[C@H]2OCc2ccccc2)[C@H](OCc2ccccc2)[C@@H](OCc2ccccc2)[C@@H]1OCc1ccccc1)c1ccc(OCc2ccccc2)cc1OCc1ccccc1 |  | <= 0.1 EU/ml |  |  |  |  |
|  |  |  |  |  |  | CCCCCCCCCCCCCCCCCCOc1cc(C)c(C(=O)OC[C@H]2O[C@H](O[C@H]3O[C@H](COC(=O)c4c(C)cc(OCCCCCCCCCCCCCCCCCC)cc4OCc4ccccc4)[C@@H](OCc4ccccc4)[C@H](OCc4ccccc4)[C@H]3OCc3ccccc3)[C@H](OCc3ccccc3)[C@@H](OCc3ccccc3)[C@@H]2OCc2ccccc2)c(OCc2ccccc2)c1 |  | <= 0.1 EU/ml |  |  |  |  |
|  |  |  |  |  |  | Cc1cc(OCc2ccccc2)cc(OCc2ccccc2)c1C(=O)OC[C@H]1O[C@H](O[C@H]2O[C@H](COC(=O)c3c(C)cc(OCc4ccccc4)cc3OCc3ccccc3)[C@@H](OCc3ccccc3)[C@H](OCc3ccccc3)[C@H]2OCc2ccccc2)[C@H](OCc2ccccc2)[C@@H](OCc2ccccc2)[C@@H]1OCc1ccccc1 |  | <= 0.1 EU/ml |  |  |  |  |
|  |  |  |  |  |  | CCCCCCCCCCCCCCCCCCOc1ccc(C(=O)OC[C@H]2O[C@H](O[C@H]3O[C@H](COC(=O)c4ccc(OCCCCCCCCCCCCCCCCCC)cc4OCc4ccccc4)[C@@H](OCc4ccccc4)[C@H](OCc4ccccc4)[C@H]3OCc3ccccc3)[C@H](OCc3ccccc3)[C@@H](OCc3ccccc3)[C@@H]2OCc2ccccc2)c(OCc2ccccc2)c1 |  | <= 0.1 EU/ml |  |  |  |  |
|  |  |  |  |  |  | COc1ccc(C(=O)OC[C@H]2O[C@H](O[C@H]3O[C@H](COC(=O)c4ccc(OC)cc4OCc4ccccc4)[C@@H](OCc4ccccc4)[C@H](OCc4ccccc4)[C@H]3OCc3ccccc3)[C@H](OCc3ccccc3)[C@@H](OCc3ccccc3)[C@@H]2OCc2ccccc2)c(OCc2ccccc2)c1 |  | <= 0.1 EU/ml |  |  |  |  |
|  |  |  |  |  |  | CCCCCCCCCCCCCCCCCCOc1ccc(C(=O)OC[C@H]2O[C@H](O[C@H]3O[C@H](COC(=O)c4ccc(OCCCCCCCCCCCCCCCCCC)cc4)[C@@H](OCc4ccccc4)[C@H](OCc4ccccc4)[C@H]3OCc3ccccc3)[C@H](OCc3ccccc3)[C@@H](OCc3ccccc3)[C@@H]2OCc2ccccc2)cc1 |  | <= 0.1 EU/ml |  |  |  |  |
|  |  |  |  |  |  | CCCCCCCOc1ccc(C(=O)OC[C@H]2O[C@H](O[C@H]3O[C@H](COC(=O)c4ccc(OCCCCCCC)cc4)[C@@H](OCc4ccccc4)[C@H](OCc4ccccc4)[C@H]3OCc3ccccc3)[C@H](OCc3ccccc3)[C@@H](OCc3ccccc3)[C@@H]2OCc2ccccc2)cc1 |  | <= 0.1 EU/ml |  |  |  |  |
| inactive | inactive | inactive | inactive | inactive | inactive | Cc1cc(O)cc(O)c1C(=O)OC[C@H]1O[C@H](O[C@H]2O[C@H](COC(=O)c3c(C)cc(O)cc3O)[C@@H](O)[C@H](O)[C@H]2O)[C@H](O)[C@@H](O)[C@@H]1O [BRARTEMICIN] | inactive | <= 0.1 EU/ml | inactive | inactive | inactive | Activity [1]: inactive |
| inactive | inactive | inactive | inactive | inactive | inactive | COc1ccc(C(=O)OC[C@H]2O[C@H](O[C@H]3O[C@H](COC(=O)c4ccc(OC)cc4O)[C@@H](O)[C@H](O)[C@H]3O)[C@H](O)[C@@H](O)[C@@H]2O)c(O)c1 | inactive | <= 0.1 EU/ml | inactive | inactive | inactive | Activity [15]: Active |
